These results are taken from the array DNA melting data of Ke et al. (doi:10.1101/2024.01.08.574731).

The nature of data set [1]: folding enthalpy; higher = less favourable; fluorescence melt of hairpins on a sequencing array, two-state fit. As to conditions: sodium 0.088 M. The gist of the method: (§1)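 Library hairpins on a sequenced MiSeq flow cell carried annealed Cy3 and quencher oligos, and their Cy3 fluorescence was imaged in 50 mM Na-HEPES pH 8.0 with 25 mM NaCl, in 2.5 °C steps up to 60 °C. Signals were normalised to Cy3 before quenching and to control constructs. Melting temperature and folding enthalpy were obtained from bootstrapped two-state fits, combined by inverse-variance weighting across four replicates, and the fitted temperatures were then raised by 9.35 °C to match UV melts.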

The nature of data set [2]: melting temperature; fluorescence melt of hairpins on a sequencing array, two-state fit, raised by 9.35 °C to match UV melts. As to conditions: sodium 0.088 M. The gist of the method: as §1

Take GCTAGGCGAAAGCTTCGC ((.(.((....)).).)): the folding enthalpy in data set [1] is -13.9 kcal/mol. For the same sequence, the Tm in data set [2] turned out to be 36.2 °C.

For GGAACGCCGAAAGGCTCC (((..(((....)))))), the folding enthalpy in data set [1] is -9.39 kcal/mol. Besides, the Tm in data set [2] is 33 °C.

Take ATCCCGAAAGGGAT (((((....))))): the folding enthalpy in data set [1] is -29.1 kcal/mol. In addition, the Tm in data set [2] was 60.9 °C.

Consider GGATTTTCGAAAGAATCC (((..(((....)))))), for which, in data set [1], the folding enthalpy was -17.7 kcal/mol. For the same sequence, in data set [2], the Tm amounted to 31.4 °C.

As for GAGACCGAAAGGTTCTC ((((((....))).))), the folding enthalpy in data set [1] was -22.3 kcal/mol. The Tm in data set [2] stood at 54.2 °C.

As for GACTCCGGAAACGGAGCC (.(((((....))))).), the folding enthalpy in data set [1] is -13.6 kcal/mol. For the same sequence, in data set [2], the Tm was determined as 50.5 °C.

Consider GTATGCGAAAGCATAC ((((((....)))))), for which the folding enthalpy in data set [1] was -28.3 kcal/mol. Further, the Tm in data set [2] came out at 69.2 °C.

For the sequence GCCAGTCGAAAGACAGGC (((.(((....))).))), in data set [1], the folding enthalpy was -29.6 kcal/mol. In addition, the Tm in data set [2] worked out at 62.8 °C.

Take GACGACGGAAACACCGTC ((((..(....)..)))): in data set [1], the folding enthalpy is -13.2 kcal/mol. Further, the Tm in data set [2] amounted to 38.2 °C.

In the case of GATCCCGCGGGGATC ((((((...)))))), in data set [1], the folding enthalpy is -31.2 kcal/mol. In addition, the Tm in data set [2] was determined as 61 °C.

For the sequence GATCGGCCCCCCGATC ((((((....)))))), the folding enthalpy in data set [1] is -37.1 kcal/mol. The Tm in data set [2] turned out to be 56.1 °C.

As to GAAACACGAAAGTGATTC (((.(((....))).))), the folding enthalpy in data set [1] is -29.6 kcal/mol. The Tm in data set [2] was 45.5 °C.

Take GATCGCAGGTGCGATC ((((((....)))))): the folding enthalpy in data set [1] was -39.8 kcal/mol. Also, the Tm in data set [2] turned out to be 68.4 °C.

GCCTGGCGAAAGCCCGGC (((.(((....))).))): in data set [1], the folding enthalpy is -35.3 kcal/mol. Moreover, the Tm in data set [2] was determined as 59.4 °C.

Take GGTGGCGAAAGCCAGACC ((((((....)))..))): in data set [1], the folding enthalpy was -12.6 kcal/mol. In addition, the Tm in data set [2] came to 46.9 °C.

CGGTAACGGAAACGTCCG (((..(((....)))))): the folding enthalpy in data set [1] was -24.6 kcal/mol. Also, in data set [2], the Tm was 37.9 °C.

Take GCGCTGCGAAAGCAAAGC ((..(((....)))..)): the folding enthalpy in data set [1] was -17.7 kcal/mol. Moreover, the Tm in data set [2] came to 60 °C.

In the case of GAAACCGAAAGGTGATTC ((((((....)))..))), in data set [1], the folding enthalpy is -22.4 kcal/mol. Besides, the Tm in data set [2] was 41.6 °C.

On to GTCGGGGGAAACCCTGAC (((.(((....))).))), for which the folding enthalpy in data set [1] is -53.6 kcal/mol. Besides, the Tm in data set [2] amounted to 53.4 °C.

Regarding GGCAGTCCGAAAGGAGCC (((..(((....)))))), the folding enthalpy in data set [1] was -22.1 kcal/mol. Besides, the Tm in data set [2] amounted to 47.4 °C.

Take GGGGATGGAAACGTTCCC (((.(.(....).).))): in data set [1], the folding enthalpy is -30 kcal/mol. Also, the Tm in data set [2] worked out at 39 °C.

Consider GAATCCCGAAAGGGTTTC (((.(((....))).))), for which, in data set [1], the folding enthalpy was -23.6 kcal/mol. Further, in data set [2], the Tm was 45.6 °C.

On to GAACTAGGAAACTGGTTC ((((.((....)).)))), for which the folding enthalpy in data set [1] is -29 kcal/mol. Moreover, the Tm in data set [2] turned out to be 43 °C.

As for GTACGTGCGAAAGCATAC (((..(((....)))))), in data set [1], the folding enthalpy was -10.3 kcal/mol. Further, in data set [2], the Tm amounted to 26.4 °C.

For the sequence GGGCATGCGAAAGCACCC (((..(((....)))))), the folding enthalpy in data set [1] was -18.6 kcal/mol. Besides, in data set [2], the Tm turned out to be 42.3 °C.

As to GTAAACGAAAGTTTATAC ((((((....)))..))), the folding enthalpy in data set [1] is -13.4 kcal/mol. Also, the Tm in data set [2] is 37.1 °C.

As for GATCCGAAGTCGGATC ((((((....)))))), the folding enthalpy in data set [1] was -39.9 kcal/mol. In data set [2], the Tm turned out to be 56.2 °C.

On to GGATGAGGAAACTCATTC (.(((((....))))).), for which, in data set [1], the folding enthalpy was -23.7 kcal/mol. Also, the Tm in data set [2] was found to be 41.6 °C.

GAAGTTGAAAAACTTC ((((((....)))))): in data set [1], the folding enthalpy was -28.1 kcal/mol. Also, the Tm in data set [2] is 48.5 °C.

As for GATCTGTTACAGATC ((((((...)))))), the folding enthalpy in data set [1] was -36.3 kcal/mol. Besides, the Tm in data set [2] stood at 50.5 °C.

For GATCACGGACGTGATC ((((((....)))))), the folding enthalpy in data set [1] is -37.7 kcal/mol. The Tm in data set [2] worked out at 67.2 °C.

Regarding GGACAACGAAAGTTATCC (((.(((....))).))), in data set [1], the folding enthalpy was -29.4 kcal/mol. Besides, in data set [2], the Tm came to 40 °C.

For the sequence GTACGAGGAAACTTGTGC (.((.((....)).)).), in data set [1], the folding enthalpy is -16.8 kcal/mol. In data set [2], the Tm is 33 °C.

Take GAACGAGGAAACTCGTCC (.(((((....))))).): the folding enthalpy in data set [1] is -13.7 kcal/mol. The Tm in data set [2] was determined as 37.8 °C.

Consider GGAGAAGGAAACTTCTTC (.(((((....))))).), for which, in data set [1], the folding enthalpy is -23.1 kcal/mol. Further, the Tm in data set [2] is 36.7 °C.

Turning to GGACACGAAAGTGGCTCC ((((((....)))..))), the folding enthalpy in data set [1] is -11.8 kcal/mol. In addition, in data set [2], the Tm stood at 49 °C.

Consider GATCTATGGATAGATC ((((((....)))))), for which the folding enthalpy in data set [1] was -29.5 kcal/mol. Besides, in data set [2], the Tm was determined as 43 °C.
